Calls of active or inactive are those of the source. No rule for the calls is given here.
Biological target: Metabotropic glutamate receptor 7 (Rattus norvegicus) (UniProt P35400)
Experiment: L-AP4 potency shift at rat mGlu7 – cell-based, TRex293, Galpha15, Fluo4 calcium, selectivity assay for mGlu5 silent allosteric modulator project (AID 652203)
Details: rmGlu7+Galpha15 TRex293, L-AP4 calcium Fluo4 fold shift; at 10 µM
Procedure, shortened: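 Assay system: TRex293 cells expressing rat mGlu7 plus Galpha15; Technique: Fluo4 calcium fluorescence; Medium: pH 7.4 buffer with probenecid; Timing: compound at 20 s, agonist 60 s later; Doses: single test-compound dose of 10 µM, 1% DMSO final; Evaluation: shift in L-AP4 response caused by compound; Reagent: L-AP4, 3.9 µM–1 mM, 9 concentrations.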

Chain of Metabotropic glutamate receptor 7 (Rattus norvegicus) (P35400 whole entry, looked up): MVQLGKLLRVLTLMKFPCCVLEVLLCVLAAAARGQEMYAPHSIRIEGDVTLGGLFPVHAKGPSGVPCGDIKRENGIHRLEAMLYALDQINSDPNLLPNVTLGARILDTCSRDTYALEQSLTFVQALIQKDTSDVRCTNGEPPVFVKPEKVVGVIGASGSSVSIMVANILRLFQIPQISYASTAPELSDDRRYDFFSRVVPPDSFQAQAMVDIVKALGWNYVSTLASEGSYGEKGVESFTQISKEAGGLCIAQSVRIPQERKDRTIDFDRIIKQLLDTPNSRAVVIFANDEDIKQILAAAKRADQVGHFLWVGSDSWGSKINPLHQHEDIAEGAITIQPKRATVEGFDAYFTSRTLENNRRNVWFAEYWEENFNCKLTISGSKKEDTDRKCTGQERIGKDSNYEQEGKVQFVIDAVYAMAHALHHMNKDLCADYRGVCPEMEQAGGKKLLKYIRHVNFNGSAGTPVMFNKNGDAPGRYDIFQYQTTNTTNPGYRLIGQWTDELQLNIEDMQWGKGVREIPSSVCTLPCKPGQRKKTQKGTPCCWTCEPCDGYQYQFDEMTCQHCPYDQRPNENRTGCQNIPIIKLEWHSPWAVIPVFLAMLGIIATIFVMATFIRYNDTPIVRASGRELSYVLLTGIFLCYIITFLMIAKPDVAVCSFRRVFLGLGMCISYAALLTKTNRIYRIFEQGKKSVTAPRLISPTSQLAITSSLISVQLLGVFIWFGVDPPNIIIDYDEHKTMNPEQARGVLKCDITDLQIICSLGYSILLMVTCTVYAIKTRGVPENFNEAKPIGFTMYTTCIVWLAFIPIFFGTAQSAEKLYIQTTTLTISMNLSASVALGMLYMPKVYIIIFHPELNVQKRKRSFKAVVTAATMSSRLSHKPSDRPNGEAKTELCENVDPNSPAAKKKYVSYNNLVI

Compound: O=C(c1ccc(C#Cc2cccc(F)c2)cn1)N1CC2CC2C1 (stereo unspecified)
- fold shift of L-AP4 EC50: 0.696 (inactive)
